Assay results published in ChEMBL document CHEMBL1155553, “Design and synthesis of alpha-ketoamides as cathepsin S inhibitors with potential applications against tumor invasion and angiogenesis” (J Med Chem, 2010).
The source made the active and inactive calls. No cut-off for these calls is given here.

What was measured:
HUVEC [1] = assay: Antiinvasive activity in VEGF-stimulated HUVEC assessed as cellular migration after 24 hrs by fluorescence assay relative to control; format: functional, Homo sapiens; set-up: concentration or dose not given beside the values
[2] = Antiinvasive activity in human CL1-5 cells assessed as cellular migration after 24 hrs by fluorescence assay relative to control; format: functional; set-up: concentration or dose not given beside the values
[3] = Cytotoxicity against human CL1-5 cells by MTT assay; format: cell-based
Procedure, shortened: (§1)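 Overall cytotoxicity measured by MTT proliferation assay, compounds tested at concentrations up to 50 μM.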

Cathepsin S [4] = molecular target: T1, Cathepsin S (Homo sapiens, UniProt P25774); assay: Inhibition of human recombinant cathepsin S expressed in Escherichia coli BL21 (DE3) after 10 mins by fluorescence assay
Target sequence in this assay (P25774 whole entry): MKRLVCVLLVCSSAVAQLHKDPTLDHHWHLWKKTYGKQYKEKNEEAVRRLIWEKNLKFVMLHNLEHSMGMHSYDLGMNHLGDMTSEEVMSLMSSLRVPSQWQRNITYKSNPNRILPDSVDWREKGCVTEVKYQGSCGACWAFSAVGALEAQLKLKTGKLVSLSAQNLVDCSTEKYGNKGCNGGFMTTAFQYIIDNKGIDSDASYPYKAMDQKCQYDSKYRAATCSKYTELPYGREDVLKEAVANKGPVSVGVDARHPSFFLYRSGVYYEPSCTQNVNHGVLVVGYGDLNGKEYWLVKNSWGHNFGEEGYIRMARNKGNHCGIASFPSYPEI

HUVEC [5] = assay: Cytotoxicity against HUVEC by MTT assay; format: cell-based; conditions: Homo sapiens; procedure, shortened: as §1
[6] = molecular target: Cathepsin B (Homo sapiens) (UniProt P07858); assay: Inhibition of cathepsin B assessed as proteolytic activity at 40 nM by fluorimetric assay; set-up: Activity: scale not given: the % may be the effect or the level left
[7] = molecular target: Procathepsin L (Homo sapiens) (UniProt P07711); assay: Inhibition of cathepsin L assessed as proteolytic activity at 40 nM by fluorimetric assay; set-up: Activity: scale not given: the % may be the effect or the level left
HUVEC [8] = assay: Antiangiogenic activity in VEGF-stimulated HUVEC assessed as inhibition of capillary tube formation after 16 hrs by photographic analysis; format: functional, Homo sapiens; set-up: scale not given: the % may be the effect or the level left
Procedure, shortened: (§2)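 HUVEC plated on Matrigel-coated wells, treated with α-ketoamide in presence of VEGF (20 ng/mL); after 16 h incubation cultures photographed and capillary tubes (branch points) counted under microscope at 100× magnification. Tube formation expressed relative to DMSO control; mean ± SD from three separate experiments.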

[9] = Antiinvasive activity in human CL1-5 cells after 24 hrs by fluorescence assay; format: functional
Procedure, shortened: (§3)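 CL1-5 lung adenocarcinoma cells (2 × 10⁵ per well) treated with compound; control wells received DMSO (10 μL) in medium (2 mL). Cell traversal/invasion expressed as percent of DMSO control (set 100%); mean ± SD from hexaplicate experiments.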

[10] = Antiinvasive activity in human CL1-5 cells assessed as cellular invasion after 24 hrs by fluorescence assay; format: functional; procedure, shortened: as §3
[11] = Cytotoxicity against human CL1-5 cells assessed as maximal tolerated dose by MTT assay; format: cell-based; conditions: read-out: MTD
Procedure, shortened: (§4)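 MTT proliferation read-out for overall cytotoxicity of the α-ketoamides. Compounds were tested at concentrations up to 50 μM. Both cell types express high levels of Cat S.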

HUVEC [12] = assay: Antiangiogenic activity in VEGF-stimulated HUVEC assessed as capillary tube formation after 16 hrs by photographic analysis; format: functional, Homo sapiens; procedure, shortened: as §2
[13] = Cytotoxicity against HUVEC assessed as maximal tolerated dose by MTT assay; format: cell-based; conditions: human, read-out: MTD; procedure, shortened: as §4
Cathepsin S [14] = molecular target: T1, Cathepsin S; assay: Inhibition of cathepsin S-mediated cleavage of fibronectin by cell-based ECM degradation assay
Target sequence in this assay (P25774 115-331 limits assumed): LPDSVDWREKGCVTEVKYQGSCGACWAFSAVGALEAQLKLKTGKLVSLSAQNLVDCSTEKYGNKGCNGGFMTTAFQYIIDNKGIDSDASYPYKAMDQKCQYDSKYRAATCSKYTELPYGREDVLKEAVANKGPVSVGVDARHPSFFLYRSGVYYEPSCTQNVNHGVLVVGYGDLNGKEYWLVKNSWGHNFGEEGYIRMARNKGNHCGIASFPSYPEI

Cathepsin S [15] = molecular target: T1, Cathepsin S; assay: Competitive inhibition of human recombinant cathepsin S expressed in Escherichia coli BL21 (DE3) after 15 mins by Lineweaver-Burke plot analysis
Target sequence in this assay (P25774 115-331 limits assumed): as above

Procathepsin L (Homo sapiens), sequence (P07711 114-333 limits assumed): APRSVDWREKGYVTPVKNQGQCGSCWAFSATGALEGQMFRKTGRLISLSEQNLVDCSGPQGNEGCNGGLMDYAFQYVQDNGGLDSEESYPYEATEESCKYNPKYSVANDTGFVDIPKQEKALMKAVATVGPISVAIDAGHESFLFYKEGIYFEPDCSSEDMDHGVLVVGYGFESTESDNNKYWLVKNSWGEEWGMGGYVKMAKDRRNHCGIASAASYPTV

SMILES	Activity (HUVEC [1]) [%]	Activity [2] [%]	IC50 [3] [nM]	IC50 (Cathepsin S [4]) [nM]	IC50 (HUVEC [5]) [nM]	other results
CCOC(=O)CNC(=O)C(=O)C(COCc1ccccc1)NC(=O)[C@H](CC1CCCCC1)NC(=O)c1cc(Cl)cc([N+](=O)[O-])c1 (some centres undefined)	73	80	> 50000	22.8	> 50000	–
CCOC(=O)CNC(=O)C(=O)C(COCc1ccccc1)NC(=O)[C@H](CC1CCCCC1)NC(=O)c1cc(SC)ccc1Cl (some centres undefined)	–	65	32000	3.6	> 50000	Activity [6]: 92%; Activity [7]: 17.4%
CCOC(=O)CNC(=O)C(=O)C(COCc1ccccc1)NC(=O)[C@H](CC1CCCCC1)NC(=O)c1ccc(C)cc1 (some centres undefined)	55	55	–	6.2	–	–
CCOC(=O)CNC(=O)C(=O)C(COCc1ccccc1)NC(=O)[C@H](CC1CCCCC1)NC(=O)c1cccc([N+](=O)[O-])c1 (some centres undefined)	39	67	> 50000	1.9	> 50000	Activity [6]: 97%; Activity [7]: 2.9%
CCOC(=O)CNC(=O)C(=O)C(COCc1ccccc1)NC(=O)[C@H](CC1CCCCC1)NC(=O)c1cccc(C)c1[N+](=O)[O-] (some centres undefined)	83	79	–	5.6	–	–
CCOC(=O)CNC(=O)C(=O)C(COCc1ccccc1)NC(=O)[C@H](CC1CCCCC1)NC(=O)CC(c1ccccc1)(c1ccccc1)c1ccccc1 (some centres undefined)	–	–	> 50000	> 100	–	–
CCOC(=O)CNC(=O)C(=O)C(COCc1ccccc1)NC(=O)[C@H](CC1CCCCC1)NC(=O)c1cccc(F)c1F (some centres undefined)	107	115	–	5.9	–	–
CCOC(=O)CNC(=O)C(=O)C(COCc1ccccc1)NC(=O)[C@H](CC1CCCCC1)NC(=O)Cc1cccc2ccccc12 (some centres undefined)	54	41	–	5.7	–	–
CCOC(=O)CNC(=O)C(=O)C(COCc1ccccc1)NC(=O)[C@H](CC1CCCCC1)NC(=O)/C=C/c1cc(OC)ccc1OC (some centres undefined)	59	81	> 50000	3.8	–	–
CCOC(=O)CNC(=O)C(=O)C(COCc1ccccc1)NC(=O)[C@H](CC1CCCCC1)NC(=O)c1cc(Br)ccc1NC(=O)OC(C)(C)C (some centres undefined)	86	76	–	23.8	–	–
CCOC(=O)CNC(=O)C(=O)C(COCc1ccccc1)NC(=O)[C@H](CC1CCCCC1)NC(=O)CCC(=O)c1ccc2ccc3cccc4ccc1c2c34 (some centres undefined)	–	–	–	> 100	–	–
CCOC(=O)CNC(=O)C(=O)C(COCc1ccccc1)NC(=O)[C@H](CC1CCCCC1)NC(=O)c1ccc(C(=O)OC)c(NC(=O)OC(C)(C)C)c1 (some centres undefined)	82	51	36000	49.2	47000	Activity [6]: 89%; Activity [7]: 8.7%
CCOC(=O)CNC(=O)C(=O)C(COCc1ccccc1)NC(=O)[C@H](CC1CCCCC1)NC(=O)c1ccc(Br)o1 (some centres undefined)	76	80	–	2.3	–	–
CCOC(=O)CNC(=O)C(=O)C(COCc1ccccc1)NC(=O)[C@H](CC1CCCCC1)NC(=O)c1cncc(C)n1 (some centres undefined)	62	60	–	6.1	–	–
CCOC(=O)CNC(=O)C(=O)C(COCc1ccccc1)NC(=O)[C@H](CC1CCCCC1)NC(=O)C1=CC(=O)CC(C)(C)O1 (some centres undefined)	89	98	> 50000	4.3	37000	–
CCOC(=O)CNC(=O)C(=O)[C@H](COCc1ccccc1)NC(=O)[C@H](CC1CCCCC1)NC(=O)c1cc(Br)ccc1N	69	52	–	6.2	–	–
CCOC(=O)CNC(=O)C(=O)C(COCc1ccccc1)NC(=O)[C@H](CC1CCCCC1)NC(=O)c1ccc(Cl)c(NC(=O)OC(C)(C)C)c1 (some centres undefined)	48	50	42000	15.7	48000	–

SMILES	Activity (HUVEC [1]) [%]	Activity [2] [%]	IC50 [3] [nM]	IC50 (Cathepsin S [4]) [nM]	IC50 (HUVEC [5]) [nM]	other results
CCCCCC1OC(=O)C(C(=O)N[C@@H](CC2CCCCC2)C(=O)NC(COCc2ccccc2)C(=O)C(=O)NCC(=O)OC)=CC1C (some centres undefined)	99	119	–	42.3	–	–
CCOC(=O)CNC(=O)C(=O)C(COCc1ccccc1)NC(=O)[C@H](CC1CCCCC1)NC(=O)c1cc(OC)ccc1[N+](=O)[O-] (some centres undefined)	98	95	> 50000	3.1	39000	–
N#C[C@H](COCc1ccccc1)NC(=O)[C@H](CC1CCCCC1)NC(=O)N1CCOCC1	83	67	> 50000	–	> 50000	Activity [6]: 104%; Activity [7]: 44.8%
CCOC(=O)CNC(=O)C(=O)C(COCc1ccccc1)NC(=O)[C@H](CC1CCCCC1)NC(=O)c1cc(Cl)ccc1[N+](=O)[O-] (some centres undefined)	68	76	> 50000	8	> 50000	–
CCOC(=O)CNC(=O)C(=O)[C@H](COCc1ccccc1)NC(=O)[C@H](CC1CCCCC1)NC(=O)c1cc(F)ccc1F	34	48	–	11.5	–	–
CCOC(=O)CNC(=O)C(=O)[C@H](COCc1ccccc1)NC(=O)[C@H](CC1CCCCC1)NC(=O)C(=O)c1cccs1	57	56	> 50000	6.6	36000	Activity (HUVEC [8]): 36%; Activity [9]: 82%; Activity [10]: 18%; MNTC [11]: 10 µM; Activity (HUVEC [12]): 64%; MNTC [13]: 10 µM; inhibition (Cathepsin S [14]): Dose-dependent effect
CCOC(=O)CNC(=O)C(=O)C(COCc1ccccc1)NC(=O)[C@H](CC1CCCCC1)NC(=O)c1ccc(C(=O)OC)c(N)c1 (some centres undefined)	49	53	> 50000	5.8	> 50000	Activity [6]: 84%; Activity (HUVEC [8]): 57%; Activity [9]: 67%; Activity [7]: 8%; Activity [10]: 33%; Activity (HUVEC [12]): 43%; inhibition (Cathepsin S [14]): Dose-dependent effect
CCOC(=O)CNC(=O)C(=O)C(COCc1ccccc1)NC(=O)[C@H](CC1CCCCC1)NC(=O)c1ccc(Cl)c(N)c1 (some centres undefined)	46	68	> 50000	2.1	> 50000	–
CC(C)C[C@H](NC(=O)[C@H]1O[C@@H]1C(=O)O)C(=O)NCCCCN=C(N)N	–	–	–	–	–	inhibition [6]: 75%; inhibition [7]: -1.3%
CCOC(=O)CNC(=O)C(=O)C(COCc1ccccc1)NC(=O)[C@H](CC1CCCCC1)NC(=O)C1(C)CC1 (some centres undefined)	95	101	> 50000	3.4	35000	–
CCOC(=O)CNC(=O)C(=O)[C@H](COCc1ccccc1)NC(=O)[C@H](CC(C)C)NC(=O)c1cccc2c1C(=O)c1ccccc1-2	55	50	23000	8.8	30000	Activity (HUVEC [8]): 32%; Activity [9]: 68%; Activity [10]: 32%; MNTC [11]: 10 µM; Activity (HUVEC [12]): 88%; MNTC [13]: 10 µM; inhibition (Cathepsin S [14]): Dose-dependent effect
CCOC(=O)CNC(=O)C(=O)C(COCc1ccccc1)NC(=O)[C@H](CC1CCCCC1)NC(=O)Cc1cccs1 (some centres undefined)	59	67	> 50000	7.2	39000	–
CCOC(=O)CNC(=O)C(=O)C(COCc1ccccc1)NC(=O)[C@H](CC1CCCCC1)NC(=O)N1CCOCC1 (some centres undefined)	87	51	> 50000	4.4	> 50000	Activity [6]: 102%; Activity [7]: 3.2%; inhibition (Cathepsin S [15]): Active
CCOC(=O)CNC(=O)C(=O)C(COCc1ccccc1)NC(=O)[C@H](CC1CCCCC1)NC(=O)c1ccc(OC(C)=O)cc1 (some centres undefined)	27	69	> 50000	2	> 50000	Activity [6]: 91%; Activity [7]: 0.4%
CCOC(=O)CNC(=O)C(=O)C(COCc1ccccc1)NC(=O)[C@H](CC1CCCCC1)NC(=O)c1ccc([N+](=O)[O-])s1 (some centres undefined)	56	64	> 50000	10.3	48000	–
CCOC(=O)CNC(=O)C(=O)C(COCc1ccccc1)NC(=O)[C@H](CC1CCCCC1)NC(=O)c1cc2ccccc2n1C (some centres undefined)	55	69	–	7.1	–	–
